In ChEMBL document CHEMBL1126689, “Novel heterocyclic analogues of the new potent class of calcium entry blockers: 1-[[4-(aminoalkoxy)phenyl]sulfonyl]indolizines” (J Med Chem, 1993):

Tests used:
Rattus norvegicus = species on record: Rattus norvegicus; assay: Inhibition of [Ca2+] induced contraction of K+ depolarized rat aorta by 50%; type: functional
Outline: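 Spirally cut thoracic aorta strips from male Wistar rats were held in modified Krebs solution at 37 °C, gassed with 95% O2/5% CO2. Ca2+-induced contraction was measured after K+ depolarization. The value is the molar concentration blocking contraction by 50%, given as mean ± SE of 3–6 determinations.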

Cavia porcellus [1] = species on record: Cavia porcellus; assay: Inhibition of [3H]nitrendipine binding to L-type calcium channel of guinea pig cerebral cortex membrane at 10e-5 M; type: functional, tissue-based
[2] = Inhibitory concentration of [3H]- nitrendipine binding against guinea pig cerebral cortex membrane; type: functional, tissue-based, Cavia porcellus
Outline: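 Guinea pig cerebral cortex membranes (washed pellets, stored in liquid nitrogen), 200 μg protein, incubated under sodium light for 90 min at 25 °C in 50 mmol Tris-HCl pH 7.4 with 0.5 nmol [3H]nitrendipine and various compound concentrations (DMSO). Filtration and scintillation counting; 1 μM nifedipine defined specific binding.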

Cavia porcellus [3] = species on record: Cavia porcellus; assay: Molar concentration needed to […] by 50% of maximal stimulation; type: functional
Cavia porcellus [4] = species on record: Cavia porcellus; assay: Stimulatory concentration of [3H]nitrendipine binding to L-type calcium channel of guinea pig cerebral cortex membrane at 10e-6 M; type: functional, tissue-based

Compound	IC50 (Rattus norvegicus)	inhibition (Cavia porcellus [1])	IC50 [2]	IC50 (Cavia porcellus [3])	Stimulation (Cavia porcellus [4])
CC(C)c1nn2ccccc2c1S(=O)(=O)c1ccc(OCCCNC(C)(C)C)cc1	168 nM				
CCCCN(CCCC)CCCOc1ccc(S(=O)(=O)c2c[nH]nc2C(C)C)cc1	5060 nM	6%			
COc1ccc(CCN(C)CCCOc2ccc(S(=O)(=O)c3c(C(C)C)cc4ccccn34)cc2)cc1OC	5.9 nM		0.22 nM		
COc1cc(CCN(C)CCCOc2ccc(S(=O)(=O)c3c(C(C)C)oc4ccccc34)cc2)cc(OC)c1OC	5.8 nM		0.59 nM		
COc1ccc(CCNCCCOc2ccc(S(=O)(=O)c3c(C(C)C)oc4ccccc34)cc2)cc1OC	17.1 nM		1.6 nM		
CCCCN(CCCC)CCCOc1ccc(S(=O)(=O)c2cc3ccccc3nc2C(C)C)cc1	198 nM		94 nM		
COc1ccc(CCN(C)CCCOc2ccc(S(=O)(=O)c3c(C(C)C)cn4ccccc34)cc2)cc1OC [FANTOFARONE]			0.61 nM		
CC(C)c1cc2ccccn2c1S(=O)(=O)c1ccc(OCCCNC(C)(C)C)cc1	32.9 nM		12 nM		
COc1ccc(CCN(C)CCCOc2ccc(S(=O)(=O)c3ccoc3C(C)C)cc2)cc1OC	84.2 nM				
COc1ccc(CCN(C)CCCOc2ccc(S(=O)(=O)c3c(C(C)C)nn4ccccc34)cc2)cc1OC	18.8 nM		2.6 nM		
CCCCN(CCCC)CCCOc1ccc(S(=O)(=O)c2c(C(C)C)n(C)c3ccccc23)cc1	24.1 nM		11 nM		
CC(C)c1occc1S(=O)(=O)c1ccc(OCCCNC(C)(C)C)cc1	235 nM		244 nM		
CCCc1oc2ccccc2c1S(=O)(=O)c1ccc(OCCCN(C)CCc2ccc(OC)c(OC)c2)cc1	50.8 nM		5.2 nM		
CC(C)c1c(S(=O)(=O)c2ccc(OCCCNC(C)(C)C)cc2)c2ccccc2n1C	99.3 nM		116 nM		
CCCCc1oc2ccccc2c1S(=O)(=O)c1ccc(OCCCN(C)CCc2ccc(OC)c(OC)c2)cc1	227 nM		7.9 nM		
COc1cc(CCN(C)CCCOc2ccc(S(=O)(=O)c3c(C(C)C)c4ccccc4n3C)cc2)cc(OC)c1OC	1.9 nM		0.28 nM		
COc1ccc(CN(C)CCCOc2ccc(S(=O)(=O)c3c(C(C)C)n(C)c4ccccc34)cc2)cc1OC	3.7 nM		1 nM		

Compound	IC50 (Rattus norvegicus)	inhibition (Cavia porcellus [1])	IC50 [2]	IC50 (Cavia porcellus [3])	Stimulation (Cavia porcellus [4])
COc1ccc(CCN(C)CCCOc2ccc(S(=O)(=O)c3c(C(C)C)n(C)c4ccccc34)cc2)cc1OC	4.3 nM		1.1 nM		
CCCCN(CCCC)CCCOc1ccc(S(=O)(=O)c2c(C(C)C)[nH]c3ccccc23)cc1	55.1 nM		110 nM		
COc1cc(CCN(C)CCCOc2ccc(S(=O)(=O)c3c(C(C)C)c4ccccc4n3C)cc2)cc(OC)c1	16.4 nM		0.093 nM		
COc1ccc(CN(C)CCCOc2ccc(S(=O)(=O)c3c(C(C)C)oc4ccccc34)cc2)cc1OC	14.3 nM		1.9 nM		
COC(=O)C1=C(C)NC(C)=C(C(=O)OC)C1c1ccccc1[N+](=O)[O-] [NIFEDIPINE]			2.5 nM		
CC(C)c1nc2ccccc2cc1S(=O)(=O)c1ccc(OCCCNC(C)(C)C)cc1	370 nM		181 nM		
CCCCN(CCCC)CCCOc1ccc(S(=O)(=O)c2c(C(C)C)cc3ccccn23)cc1	13.3 nM		0.99 nM		
CCCCN(CCCC)CCCOc1ccc(S(=O)(=O)c2ccoc2C(C)C)cc1	119 nM		186 nM		
COc1ccc(CCN(C)CCCC(C#N)(c2ccc(OC)c(OC)c2)C(C)C)cc1OC (stereo unspecified)			38 nM		
COc1ccc(CCN(C)CCCOc2ccc(S(=O)(=O)c3c(C(C)C)oc4ccccc34)cc2)cc1OC	20.2 nM		0.65 nM		
COc1ccc(CCN(C)CCCOc2ccc(S(=O)(=O)c3[nH]c4ccccc4c3C(C)C)cc2)cc1OC	37.5 nM		2.2 nM		
COc1ccc(CCN(C)CCCOc2ccc(S(=O)(=O)c3c(C(C)C)[nH]c4ccccc34)cc2)cc1OC	19.1 nM		10.9 nM		
CCCCN(CCCC)CCCOc1ccc(S(=O)(=O)c2c(C(C)C)nn3ccccc23)cc1	31.1 nM				
COc1ccc(CCN(C)CCCOc2ccc(S(=O)(=O)c3c(C(C)C)c4ccccc4n3C)cc2)cc1OC	3.7 nM		0.072 nM		
COc1ccc([C@@H]2Sc3ccccc3N(CCN(C)C)C(=O)[C@@H]2OC(C)=O)cc1 [DILTIAZEM]				59 nM	
COc1ccc(CCN(C)CCCOc2ccc(S(=O)(=O)c3c[nH]nc3C(C)C)cc2)cc1OC	1720 nM				38%
COc1ccc(CCN(C)CCCOc2ccc(S(=O)(=O)c3cc4ccccc4nc3C(C)C)cc2)cc1OC	84.2 nM		13.1 nM		
